Results published in article PMC5903260 (British Journal of Clinical Pharmacology, 2018).
Like-named read-outs stand apart in the source and are kept apart here.

Key:
[1] = assay type: in vivo, human; details: for measured plasma concentrations of metabolites: all samples after regorafenib eye drops, below LLOQ (2 μg l^−1); for Cmax: C max
Outline: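 Plasma was sampled from predose to 7 days after a single dose, or to 14 days after the last of 14 days' dosing, with dense early time points. Parent and metabolites M-2 and M-5 were measured by validated LC-MS/MS; LLOQ was 0.1 µg l⁻¹ for parent and 2 µg l⁻¹ for metabolites. AUC over dosing intervals, AUC₀₋tlast, Cav, Cmax, Cmin, t1/2 and accumulation ratios were derived, with log-normal ANOVA for dose proportionality.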

[2] = Safety, tolerability and functional ocular assessments in healthy volunteers; assay type: in vivo, human
Outline: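 Randomized, double-masked, placebo-controlled ascending-dose design: four cohorts of 12 healthy men (9 active, 3 placebo). Drops of 30 mg ml⁻¹ (25 μl) were given to the left eye as 0.75 mg once, or 0.75 mg bid or tid for 14 days, or 1.5 mg tid for 3 days then both eyes to 14 days. Ocular symptoms were scored 5 min post-dose on a four-point scale. Visual acuity was tested at 4 m per ETDRS protocol.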

[3] = Subject rating of treatment; assay type: in vivo, human; details: numerical rating scale 0 (none) to 10 (very severe); comparable with placebo
[4] = cited from earlier work
[5] = all regorafenib cohorts pooled (n = 36)

CNC(=O)c1cc(Oc2ccc(NC(=O)Nc3ccc(Cl)c(C(F)(F)F)c3)c(F)c2)cc[n+]1[O-] [M‐2]
measured plasma concentrations of metabolites [1]: < 2 µg/L

NC(=O)c1cc(Oc2ccc(NC(=O)Nc3ccc(Cl)c(C(F)(F)F)c3)c(F)c2)cc[n+]1[O-] [M‐5]
measured plasma concentrations of metabolites [1]: < 2 µg/L

CNC(=O)c1cc(Oc2ccc(NC(=O)Nc3ccc(Cl)c(C(F)(F)F)c3)c(F)c2)ccn1 [Regorafenib]
C av0–8 ([1]; first dose, Cohort 1, 0.75 mg single dose, plasma, geometric mean/%CV (range)): 0.0377 ng/mL
C av0–8 ([1]; first dose, Cohort 3, 0.75 mg tid (2.25 mg day^−1), plasma, geometric mean/%CV (range)): 0.0352 ng/mL
C av0–8 ([1]; first dose, Cohort 4, 1.5 mg tid (9.0 mg day^−1), plasma, geometric mean/%CV (range)): 0.0564 ng/mL
Tmax ([1]; human, plasma, topical, tmax,md (time to reach maximum plasma concentration following multiple drug administration), individual subjects, after the last dose): 0 to 12 h
Cav0–12md (average concentration over the 12h dosing interval) ([1]; last dose, 0.75 mg bid (Cohort 2)): 3.39 ng/mL
C av0–8,md ([1]; last dose, Cohort 3, 0.75 mg tid (2.25 mg day^−1), geometric mean/%CV (range)): 4.01 ng/mL
C av0–8,md ([1]; last dose, Cohort 4, 1.5 mg tid (9.0 mg day^−1), geometric mean/%CV (range)): 12.2 ng/mL
AUC ([1]; male, human, plasma, topical, 0.75 mg): 40.7 ng·h/mL
AUC(0-t) ([1]; male, human, plasma, topical, 0.75 mg, AUC 0–8, first dose, Cohort 2, 0.75 mg bid (1.5 mg day^−1), geometric mean/%CV (range)): 0.255 ng·h/mL
AUC(0-t) ([1]; male, human, plasma, topical, 0.75 mg, AUC 0–8, first dose, Cohort 3, 0.75 mg tid (2.25 mg day^−1), geometric mean/%CV (range)): 0.282 ng·h/mL
AUC(0-t) ([1]; male, human, plasma, topical, 0.75 mg, AUC0–tlast, Cohort 1, 0.75 mg single dose): 39.2 ng·h/mL
Cmax ([1]; male, human, plasma, topical, 0.75 mg, first dose, Cohort 1, 0.75 mg single dose, geometric mean/%CV (range)): 0.42 ng/mL
Cmax ([1]; male, human, plasma, topical, 0.75 mg, first dose, Cohort 2, 0.75 mg bid (1.5 mg day^−1), geometric mean/%CV (range)): 0.234 ng/mL
Cmax ([1]; male, human, plasma, topical, 0.75 mg, first dose, Cohort 3, 0.75 mg tid (2.25 mg day^−1), geometric mean/%CV (range)): 0.186 ng/mL
Tmax ([1]; male, human, plasma, topical, 0.75 mg, t max, first dose, Cohort 1, 0.75 mg single dose, median (range)): 24 h
Tmax ([1]; male, human, plasma, topical, 0.75 mg, t max, first dose, Cohort 2, 0.75 mg bid (1.5 mg day^−1), median (range)): 11.9 h
Tmax ([1]; male, human, plasma, topical, 0.75 mg, t max, first dose, Cohort 3, 0.75 mg tid (2.25 mg day^−1), median (range)): 7.92 h
AUC(0-t) ([1]; male, human, plasma, topical, 1.5 mg, AUC 0–8, first dose, Cohort 4, 1.5 mg tid (9.0 mg day^−1), geometric mean/%CV (range)): 0.451 ng·h/mL
Cmax ([1]; male, human, plasma, topical, 1.5 mg, first dose, Cohort 4, 1.5 mg tid (9.0 mg day^−1), geometric mean/%CV (range)): 0.302 ng/mL
Tmax ([1]; male, human, plasma, topical, 1.5 mg, t max, first dose, Cohort 4, 1.5 mg tid (9.0 mg day^−1), median (range)): 8 h
day when steady state was reached ([1]; multiple-dose regimens, plasma concentrations): 7 days
safety and tolerability over the dose range ([2]; 0.75 mg single dose to 1.5 mg tid both eyes (9 mg day^−1), 30 mg ml^−1, 14 days): safe and well tolerated
eyelid redness and oedema, conjunctival hyperaemia and oedema ([2]; across all regorafenib cohorts): mild and comparable with the effects of placebo
subjects with a burning sensation [2, 5]: 25%
subjects with a foreign body sensation [2, 5]: 17%
subjects with a transient reduction in visual acuity [2, 5]: 31%
subjects with blurred vision after solicited questioning [2, 5]: 97%
subjects with increased lacrimation [2, 5]: 8%
subjects with itching [2, 5]: 17%
subjects with lid oedema [2, 5]: 8%
subjects with ocular/conjunctival redness [2, 5]: 19%
effect on electrocardiographic parameters ([2]; healthy volunteers, eye drops): No effect
pain and discomfort ratings [3]: mostly 0
apparent terminal elimination t1/2 after oral administration [4]: 20 to 30 h
